We go through 48 molecules from ChEMBL document CHEMBL4251594, “Design and synthesis of sulfonamidophenylethylureas as novel cardiac myosin activator” (Eur J Med Chem, 2018).

The structures appear in SMILES notation.

The species entered for one data set is Bos taurus. The experiment in a line: Activation of actin-stimulated bovine cardiac myosin S1 fragment ATPase activity in sarcomere at 10 uM after 10 mins by spectrophotometric analysis relative to control.
The subject of data set [1] is Rattus norvegicus. The experiment in a line: Positive inotropic activity in Sprague-Dawley rat heart assessed as increase in ejection fraction at 2 to 16 ug/kg/min infused for 3 mins by echocardiographic analysis. The data set is classed as functional. A digest of the protocol: (§1)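 Seven-week-old male Sprague-Dawley rats; dosing via internal jugular vein central line, infused at 0, 2, 4, 8 and 16 µg/kg/min for 3 minutes from a 40 µg/mL final solution (concentration checked by HPLC against three standards). M-mode echocardiography at baseline and 16 µg/kg/min with a 25 MHz transducer; percent rise in LV fractional shortening and ejection fraction.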

Data set [2] deals with Rattus norvegicus. The experiment in a line: Positive inotropic activity in Sprague-Dawley rat heart assessed as increase in left ventricle fractional shortening at 2 to 16 ug/kg/min infused for 3 mins by echocardiographic analysis. The data set is classed as functional. Summed up: as §1
The species named for a further data set is Oryctolagus cuniculus. The experiment in a line: Activation of actin-stimulated rabbit skeletal muscle myosin S1 fragment ATPase activity at 100 uM after 10 mins by spectrophotometric analysis relative to control.
The subject of data set [3] is Cardiac muscle cell. The experiment in a line: Positive inotropic activity in Sprague-Dawley rat ventricular myocytes assessed as change in ventricular cell contractility by measuring cell shortening at 5 uM. The data set is classed as functional.
The species named for another data set is Gallus gallus. Briefly: Activation of actin-stimulated chicken gizzard smooth muscle myosin S1 fragment ATPase activity at 100 uM after 10 mins by spectrophotometric analysis relative to control.
Data set [4] can be described thus: Aqueous solubility of the compound in water. Conditions: buffer. The format is physicochemical.
Data set [5] has as its system Cardiac muscle cell. Briefly: Positive inotropic activity in Sprague-Dawley rat ventricular myocytes assessed as change in ventricular cell contractility by measuring cell shortening at 1 uM. The format is functional.

Turning to `CCN(CCCc1ccccc1)C(=O)N(CC)CCc1ccc(S(=O)(=O)N(C)C)cc1`, the Activity in the data set listed under Bos taurus was 30.3%.

In the case of `CN(C)S(=O)(=O)c1ccc(CCNC(=O)NCCCc2ccc(F)cc2)cc1`, the Activity in the data set listed under Bos taurus is 20.6%.

With `CN(C)c1ccc(CCNC(=O)NCCCc2ccccc2)cc1`, the Activity in the data set filed under Bos taurus worked out at 45.3%.

For `COc1cccc(CCNC(=O)NCCCc2ccccc2)c1`, the Activity in the data set filed under Bos taurus was 35%.

With `Nc1ccc(CCNC(=O)NCCCc2ccccc2)cc1`, the Activity in the data set filed under Bos taurus is 55.2%; in the data set on Rattus norvegicus [1] it was 4.16%; in the data set on Rattus norvegicus [2] it was 6.37%.

Turning to `CC(C)N(CCc1ccc(S(=O)(=O)N(C)C)cc1)C(=O)N(C)CCCc1ccccc1`, the Activity in the data set listed under Bos taurus worked out at 40.6%.

Take `O=C(NCCCc1ccccc1)NCc1ccccc1`: the Activity is 53.3% in the data set listed under Bos taurus; 18.27% in the data set on Rattus norvegicus [1]; 1.4% in the data set listed under Oryctolagus cuniculus; 25.3% in the data set on Cardiac muscle cell [3]; 30.04% in the data set on Rattus norvegicus [2]; -3.7% in the data set filed under Gallus gallus.

Regarding `O=C(NCCCc1ccccc1)NCCc1ccccc1`, the Activity in the data set filed under Bos taurus is 51.1%; in the data set on Rattus norvegicus [1] it was 12.15%; in the data set filed under Oryctolagus cuniculus it was -2.1%; with Cardiac muscle cell [3], 20.8%; in the data set with Rattus norvegicus [2], 18.9%; in the data set listed under Gallus gallus, -4.7%.

Take `Cc1ccc(CCNC(=O)NCCCc2ccccc2)cc1`: the Activity in the data set listed under Bos taurus came to 73.8%. In data set [4], the solubility result is given as “Insoluble”.

With `CCN(CCc1ccc(S(=O)(=O)N(C)C)cc1)C(=O)NCCCc1ccccc1`, the Activity in the data set listed under Bos taurus came to 39.5%.

Regarding `CN(C)S(=O)(=O)c1ccc(CCNC(=O)N2CCC(c3ccccc3)CC2)cc1`, the Activity in the data set filed under Bos taurus was found to be 40.7%.

Take `CN(C)S(=O)(=O)c1ccc(CNC(=O)NCCCc2ccccc2)cc1`: the Activity in the data set filed under Bos taurus came to 34.5%.

Turning to `COc1ccc(CCNC(=O)NCCCCc2ccccc2)cc1OC`, the Activity in the data set filed under Bos taurus stood at 32.5%.

As to `CN(C)S(=O)(=O)c1ccc(C2CCN(C(=O)NCCc3ccccc3)CC2)cc1`, the Activity in the data set filed under Bos taurus is 32.6%.

Consider `O=C(NCCCc1ccccc1)NCCc1ccc(Cl)cc1`, for which, in the data set filed under Bos taurus, the Activity amounted to 31%.

`CN(CCc1ccc(S(=O)(=O)N(C)C)cc1)C(=O)NCCCc1ccccc1`: the Activity stood at 52.3% in the data set filed under Bos taurus, 24.19% in the data set with Rattus norvegicus [1] and 38.96% in the data set on Rattus norvegicus [2].

As for `NS(=O)(=O)c1ccc(CCNC(=O)NCCCc2ccccc2)cc1`, the Activity in the data set filed under Bos taurus stood at 41.9%; in the data set with Rattus norvegicus [1] it was 7.23%; in the data set with Rattus norvegicus [2], 11.24%.

As for `CN(C)S(=O)(=O)c1ccc(C2CCN(C(=O)NCc3ccccc3)CC2)cc1`, in the data set listed under Bos taurus, the Activity was determined as 36.9%.

With `NS(=O)(=O)c1ccc(CCNC(=O)NCCCc2ccc(Cl)cc2)cc1`, the Activity in the data set listed under Bos taurus was found to be 37.9%.

`O=C(NCCCc1ccccc1)NCCc1ccc(Cl)cc1Cl`: the Activity in the data set filed under Bos taurus turned out to be 37.3%.

With `NS(=O)(=O)c1ccc(NC(=O)NCCCc2ccccc2)cc1`, the Activity in the data set filed under Bos taurus worked out at 31.8%.

For the molecule `NS(=O)(=O)c1ccc(CCNC(=O)NCCCc2ccc(F)cc2)cc1`, in the data set filed under Bos taurus, the Activity amounted to 19.1%.

`COc1ccc(CCCNC(=O)NCCc2ccc(OC)c(OC)c2)cc1`: the Activity in the data set filed under Bos taurus turned out to be 38.4%.

`O=C(NCCCc1ccccc1)NCCc1ccc(F)cc1`: the Activity in the data set listed under Bos taurus worked out at 38.6%.

With `CC(C)N(CCc1ccc(S(=O)(=O)N(C)C)cc1)C(=O)NCCCc1ccccc1`, the Activity in the data set listed under Bos taurus amounted to 38.1%.

Consider `COc1ccc(CCCNC(=O)NCCc2ccc(S(N)(=O)=O)cc2)cc1`, for which the Activity in the data set filed under Bos taurus came to 34.8%.

Consider `COc1ccc(CNC(=O)NCCCc2ccccc2)cc1OC`, for which the Activity in the data set filed under Bos taurus was determined as 38.8%.

`CC(C)c1ccc(CCNC(=O)NCCCc2ccccc2)cc1`: the Activity in the data set listed under Bos taurus turned out to be 33.3%.

On to `COc1ccc(CNC(=O)NCCCc2ccccc2)cc1`, for which the Activity in the data set listed under Bos taurus was 25.4%.

Consider `O=C(NCCCc1ccccc1)NCCc1ccccc1F`, for which the Activity in the data set filed under Bos taurus is 65.4%; in the data set with Rattus norvegicus [1] it was 8.76%; in the data set on Rattus norvegicus [2] it was 12.52%.

Turning to `CN(C)S(=O)(=O)c1ccc(CCCNC(=O)NCc2ccccc2)cc1`, in the data set listed under Bos taurus, the Activity worked out at 20.8%.

For the molecule `CN(C)S(=O)(=O)c1ccc(CNC(=O)N2CCC(c3ccccc3)CC2)cc1`, the Activity in the data set listed under Bos taurus worked out at 27.6%.

`COC(=O)N1CCN(Cc2cccc(NC(=O)Nc3ccc(C)nc3)c2F)CC1` [OMECAMTIV MECARBIL]: the Activity in the data set on Cardiac muscle cell [5] was 33.8%; in the data set listed under Bos taurus, 58%; in the data set on Rattus norvegicus [1], 13.35%; in the data set listed under Oryctolagus cuniculus, 2.8%; in the data set on Rattus norvegicus [2] it was 20.32%; in the data set listed under Gallus gallus it was -5.5%.

Regarding `COc1ccc(CCNC(=O)NCCCc2ccccc2)cc1`, in the data set filed under Bos taurus, the Activity was determined as 40%.

Turning to `O=C(NCCCc1ccccc1)NCCc1ccc(C(=O)O)cc1`, the Activity in the data set filed under Bos taurus is 40.6%.

Take `O=C(NCCCc1ccc(F)cc1)NCc1ccccc1`: the Activity in the data set listed under Bos taurus worked out at 9.5%.

With `COc1ccccc1CCNC(=O)NCCCc1ccccc1`, the Activity in the data set listed under Bos taurus turned out to be 95.1%; in the data set on Rattus norvegicus [1], 13.58%; in the data set listed under Oryctolagus cuniculus it was 3.5%; in the data set with Cardiac muscle cell [3], 19.7%; with Rattus norvegicus [2] it was 20.47%; in the data set filed under Gallus gallus it was 5.3%.

As for `O=C(NCCCc1ccccc1)NCCc1ccc([N+](=O)[O-])cc1`, in the data set listed under Bos taurus, the Activity worked out at 56.2%.

Consider `NS(=O)(=O)c1ccc(CCNC(=O)NCCCCc2ccccc2)cc1`, for which, in the data set filed under Bos taurus, the Activity was 36.6%.

As to `CN(CCCc1ccccc1)C(=O)N(C)CCc1ccc(S(=O)(=O)N(C)C)cc1`, the results for the Activity in the data set listed under Bos taurus, in the data set with Rattus norvegicus [1] and with Rattus norvegicus [2] were 69%, 0.27% and 0.46%, respectively.

For the molecule `Cc1ccc2c(c1)C(=O)[C@]1(O)CCN(c3ccccc3)C1=N2`, the Activity in the data set filed under Oryctolagus cuniculus was -50.7%; in the data set filed under Gallus gallus, -35.7%.

`COc1ccc(CCCNC(=O)NCc2ccccc2)cc1`: in the data set filed under Bos taurus, the Activity was 30.5%.

For the molecule `CN(C)S(=O)(=O)c1ccc(C2CCN(C(=O)NCCCc3ccccc3)CC2)cc1`, the Activity in the data set filed under Bos taurus was 85.1%.

`COc1ccc(CCNC(=O)NCCCc2ccccc2)cc1OC`: the Activity is 122% in the data set filed under Bos taurus; 15.87% in the data set with Rattus norvegicus [1]; -2.4% in the data set filed under Oryctolagus cuniculus; 22.2% in the data set on Cardiac muscle cell [3]; 23.97% in the data set on Rattus norvegicus [2]; 4.3% in the data set filed under Gallus gallus.

Take `COc1ccc(S(N)(=O)=O)c(CCNC(=O)NCCCc2ccccc2)c1`: in the data set filed under Bos taurus, the Activity turned out to be 29.4%.

Consider `CN(C)S(=O)(=O)c1ccc(CCNC(=O)NCCCc2ccccc2)cc1`, for which the Activity is 91.6% in the data set listed under Bos taurus; 11.55% in the data set with Rattus norvegicus [1]; -3.8% in the data set listed under Oryctolagus cuniculus; 47.9% with Cardiac muscle cell [3]; 17.62% in the data set on Rattus norvegicus [2]; -1.9% in the data set listed under Gallus gallus.

With `NS(=O)(=O)c1ccc(CNC(=O)NCCCc2ccccc2)cc1`, the Activity in the data set filed under Bos taurus came to 39.6%.

Take `CN(CCCc1ccccc1)C(=O)NCCc1ccc(S(=O)(=O)N(C)C)cc1`: the Activity worked out at 47.6% in the data set listed under Bos taurus, 15.47% in the data set with Rattus norvegicus [1] and 23.19% in the data set with Rattus norvegicus [2].
